# TRPC6 inhibitor – mouse TRPC6 channel inhibition; Q61143; HEK293-TRPC6, membrane potential dye, ACh-evoked depolarization; stronger effect = lower value; B-score at 10 µM; actives 1.1% (n = 310,000); AID 2553;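 active = B-score under library mean minus 3 SD, initial fluorescence not abnormally high, positive integrated signal ratio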;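 also: B-score derived from integrated fluorescence ratio over the kinetic read; more negative B-score means stronger inhibition of depolarization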
# TRPC6 activator – activates the mouse TRPC6 cation channel; HEK293-TRPC6 membrane potential dye fluorescence; stronger effect = higher value; B-score at 10 µM; AID 2550; Q61143; actives 0.13% (n = 310,000);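 active = B-score of the integrated fluorescence ratio above library mean plus 3 SD, and starting fluorescence ratio within library mean plus 5 SD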;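 also: higher score means more depolarization so channel activation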
# TRPC4 act – activators of mouse TRPC4 channel. HEK293 TRPC4beta/mu-opioid, Fluo4 calcium fluorescence; stronger effect = higher value. B-score at 10 µM. actives 0.49% (n = 310,000). AID 2237;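 active = B-score above 5 SD of library B-scores, and initial fluorescence ratio not above library mean plus 5 SD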;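 also: positive B-score marks a calcium rise read as TRPC4 activation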
#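 Assay system – TRPC4beta and mu-opioid receptor HEK293 stable cells · Measured by – Fluo4 fluorescence, kinetic · Schedule – dye loading 45 min room temperature, 110 s kinetic read · Read-out – B-scored integrated calcium fluorescence ratio · Controls – buffer and maximal DAMGO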
# TRPC4 PAM – TRPC4 (mouse) allosteric potentiation | actives 0.42% (n = 310,000) | HEK293 TRPC4beta/mu-opioid, DAMGO EC20, Fluo-4 Ca2+ flux; stronger effect = higher value | Q9QUQ5 | B-score at 10 µM;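 active = B-score of calcium response area above 5 SD of library B-scores, with initial fluorescence ratio within 5 SD of library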;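 also: B-score of integrated fluorescence ratio over time as area under calcium response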
# TRPC4 inh – blocks the mouse TRPC4 cation channel; B-score at 10 µM; HEK293 TRPC4beta/mu-opioid, DAMGO-evoked Fluo4 calcium flux; stronger effect = lower value; Q9QUQ5; actives 0.39% (n = 300,000); AID 2247;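 active = B-score over 3 SD under the library average, no early fluorescence shift, positive overall ratio signal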
#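 Assay system: Stable TRPC4beta/mu-opioid receptor HEK293 cells | Reagent: DAMGO in two steps, submaximal then maximal | Compound dosing: Single concentration per test compound | Signal: Fluo4 Ca2+ flux fluorescence | Evaluation: Per-well B score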
# An asterisk follows results filed as active; i = inactive. The list is not random: actives were taken first. Their share in the collection is about 2.3%.
SMILES,TRPC6 inhibitor,TRPC6 activator,TRPC4 act,TRPC4 PAM,TRPC4 inh
CCCCCCCC[n+]1cccc2c3ccccc3ccc21,i,i,i,i,-6*
CN(CCc1ccccn1)C(=S)Nc1cccc(S(=O)(=O)N(C)C)c1,i,i,101*,i,i
CCc1cccc(C)c1NC(=O)CSc1nc2ccncc2[nH]1,i,i,i,i,i
CCN(CC)CCCNCC(=O)Nc1ccc(OC)c(Cl)c1,i,i,65*,i,i
Cc1cc(-c2ccc(C)c(S(=O)(=O)NCCCN3CCN(c4ccccc4)CC3)c2)on1,i,i,i,i,i
Clc1cccc(OCCN2CCNCC2)c1,i,i,97*,i,i
CCOC(=O)C1(Cc2cccc(F)c2)CCN(Cc2cnc(C)s2)CC1,i,i,66*,i,i
Cc1ccc(C(=O)NNC(=S)NC(=O)COc2ccccc2)cc1,i,i,119*,i,i
O=C(O)c1cccc(S(=O)(=O)N2CCCC2)c1,i,i,i,i,i
CCCN(CCO)CCCc1ccccc1,i,i,i,11*,i
Cc1ccc2c(C)c(C(=O)N3CCC(O)(c4ccccc4)CC3)oc2c1C,i,i,i,13*,i
Cc1ccc(-n2c(SCC(=O)O)nc3sc4c(c3c2=O)C(C)CCC4)cc1 (centres undefined),i,i,i,11*,i
CN(C)S(=O)(=O)c1ccc(Cl)c(NC(=O)CN2CCCCCC2)c1,i,i,i,i,i
Cc1onc(-c2ccccc2)c1C(=O)NNC(=O)c1ccccc1O,i,i,i,i,i
O=C(NC1CCN(C(=S)Nc2ccccc2)CC1)C1CCCCC1,i,i,i,i,i
CCN(CCNC(=O)C1CCN(Cc2nc(-c3cccc(Cl)c3)oc2C)CC1)c1ccccc1,i,i,i,i,i
Cc1nc2scc(-c3ccccc3)c2c(=O)n1N=C1C=CC(=O)C=C1,i,i,i,i,-6*
CC(C)(C)C(=O)Cn1c(=N)n(Cc2ccccc2)c2ccccc21,i,i,i,i,i
CCOC(=O)C1(CCc2ccccc2)CCN(Cc2ccc(OC)cc2)CC1,i,i,119*,i,i
CC1CCc2c(C(=O)N3CCN(S(=O)(=O)c4cccs4)CC3)csc2C1 (centres undefined),i,i,i,29*,i
COc1cc2ccccc2cc1C(=O)NCC(c1cccs1)N(C)C (centres undefined),i,i,179*,i,i
COc1ccc(C(CNC(=S)NCc2ccccc2)N2CCCC2)cc1 (centres undefined),i,i,i,i,-6*
COc1ccc(C2=CC(=O)C=CC2=O)cc1,i,i,91*,i,i
CCN1CCN(c2c(S(=O)(=O)c3ccc(C)c(C)c3)cnc3ccc(F)cc23)CC1,i,i,61*,i,i
Cc1nc(=S)c2ccccc2[nH]1,i,i,i,i,i
CCCN(CCC)CCCNC(=O)c1cc2cc3ccc(Cl)cc3nc2o1,i,i,53*,i,i
COc1ccc(CCN(C)C(=O)c2cc(S(=O)(=O)N3CCCCC3)ccc2Cl)cc1OC,i,i,i,i,-7*
CC(=O)c1cccc(OCc2cc(C(=O)N3CCC(N4CCCCC4)CC3)no2)c1,i,i,i,i,i
CCOC(=O)CC(NC(=O)c1cc2cc(Cl)cc(Cl)c2oc1=O)c1cccc([N+](=O)[O-])c1 (centres undefined),i,i,i,21*,i

# Compound activity from PubChem BioAssay.
